Screening results as filed in PubChem BioAssay.
Hits are enriched below; roughly 1.9% of the tested compounds scored in any of these assays.
MC4R barr agon = human MC4R agonism via beta-arrestin | hit rate 0.98% among 360,000 | AID 540308 | P32245 | U2OS MC4R beta-arrestin complementation, luminescence; percent of melanotan II response, DMSO zero | activation, % at 8.9 µM;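 active = activation above a per-plate cutoff, the mean activation of sample wells on that plate plus 3 SD, cut at about 8% in these data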
NOD2 RIPK2 PPI = blocks binding of human NOD2 to RIPK2. inhibition, % at 4.98 µM. CHO BLA complementation NOD2-RIPK2, CCF4 ratio. AID 624267. hit rate 0.38% among 360,000. O43353; in the data active = inhibition above about 21%
Target sequence (O43353 whole entry, looked up): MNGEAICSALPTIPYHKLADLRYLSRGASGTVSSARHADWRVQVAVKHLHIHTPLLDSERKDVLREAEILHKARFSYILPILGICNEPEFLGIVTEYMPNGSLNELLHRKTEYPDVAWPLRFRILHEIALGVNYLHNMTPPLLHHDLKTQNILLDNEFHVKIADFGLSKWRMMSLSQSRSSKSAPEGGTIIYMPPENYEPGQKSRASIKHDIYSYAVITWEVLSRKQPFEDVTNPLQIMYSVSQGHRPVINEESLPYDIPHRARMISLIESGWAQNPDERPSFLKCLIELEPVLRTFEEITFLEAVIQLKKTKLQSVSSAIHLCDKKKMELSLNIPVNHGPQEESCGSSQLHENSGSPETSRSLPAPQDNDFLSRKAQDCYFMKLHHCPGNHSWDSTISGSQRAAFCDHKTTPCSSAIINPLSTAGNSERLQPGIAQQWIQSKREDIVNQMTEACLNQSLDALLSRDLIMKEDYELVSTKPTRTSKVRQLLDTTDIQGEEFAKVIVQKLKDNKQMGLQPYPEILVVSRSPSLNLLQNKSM
MC4R antag cAMP = blocks human MC4R cAMP signaling. P32245. MC4R-expressing cells, MTII-stimulated cAMP, LANCE TR-FRET. inhibition, % at 6.5 µM. hit rate 0.48% among 360,000. AID 540295;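 active = inhibition above its plate's cutoff, the mean of tested wells on that plate plus 3 SD, cut at about 29% in these data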
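Material – human MC4R-expressing U2OS cells · Repeats – no replicates · Detection – TR-FRET with Eu-cAMP and labeled anti-cAMP, 671 nm · Times – compound 30 min, challenge 1 h, detection 1 h · Compound – single nominal compound dose of 6.5 µM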
TLR4 MyD88 comp = blocks binding of human TLR4 to MyD88. O00206+Q99836. HeLa CL3-4 TLR4/MyD88 BLA complementation, FRET ratio. inhibition, % at 8.4 µM. hit rate 0.18% among 200,000; in the data active = inhibition above about 25%
TLR9-MyD88 block = inhibitors of human TLR9-MyD88 binding | Q9NR96+Q99836 | CHO BLA complementation TLR9-MyD88, CCF4 FRET ratio | inhibition, % at 4.98 µM | hit rate 0.21% among 340,000;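 active = inhibition above the mean over all tested compounds plus 3 SD, cut at about 21% in these data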
NTR1 ag = NTR1 (human) agonism; hit rate 0.17% among 330,000; NTR1-U2OS beta-arrestin-GFP spot imaging, agonist mode; AID 493036; P30989; activation, % at 20 µM;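 active = activation at or above 40% of the spot to cytoplasm intensity ratio, with at least 20 cells analyzed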
NOD2-RIPK2 conf = confirmation of human NOD2-RIPK2 interaction inhibitors; shares compounds with NOD2 RIPK2 PPI; CHO cells, NOD2-RIPK2 BLA complementation, CCF4 FRET; inhibition, % at 4.98 µM; hit rate 70% among 1,200; AID 624370;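 active = mean inhibition across replicates above a set limit taken from the earlier primary screen, cut at about 21% in these data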
BLA counter = hits BLA reporter in NOD2-RIPK2 inhibitor counterscreen. shares compounds with NOD2 RIPK2 PPI. CHO BLA reporter, CCF4 FRET ratio. inhibition, % at 4.98 µM. hit rate 57% among 1,200. AID 624371;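 active = mean inhibition above the low-control mean inhibition plus three low-control SD, cut at about 11% in these data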
Numbers stand for hits; - = inactive; . = no result given.

SMILES | MC4R barr agon | NOD2 RIPK2 PPI | MC4R antag cAMP | TLR4 MyD88 comp | TLR9-MyD88 block | NTR1 ag | NOD2-RIPK2 conf | BLA counter
Cc1ccc(CCNc2ncnc(Cl)c2N)cc1 | - | - | - | . | - | . | . | .
O=C(NCc1cccnc1)/C(=C\c1ccc(-c2cccc(Cl)c2)o1)S(=O)(=O)c1ccccc1 | - | 35 | - | - | - | . | 48 | -
O=C(c1ccc(Cl)cc1)c1c[nH]c(C(=O)NNc2cccc(Cl)n2)c1 | 8.3 | 22.8 | - | - | - | - | - | -
O=S(=O)(Nc1ccc(C(O)(C(F)(F)F)C(F)(F)F)cc1)c1ccc(Cl)c2nonc12 | - | 28.8 | - | . | . | . | 31.9 | -
O=C(NN=Cc1c(O)ccc2ccccc12)c1ccncc1 | - | 28 | - | . | - | . | 27 | 21
Cc1ccccc1-n1nnnc1SCC(=O)N(C)C1CCS(=O)(=O)C1 (stereo not drawn) | - | - | - | - | - | - | . | .
CCN(CC)S(=O)(=O)c1ccc(/C=C/C(=O)Nc2ccc(N3CCOCC3)cc2)cc1 | - | - | - | . | - | - | . | .
CNCCNC[C@H](Cc1cccc2ccccc12)NCCc1ccccc1 | - | - | - | . | - | - | . | .
CCCOc1ccc(C(=O)c2ccccc2C(=O)O)cc1OCCC | - | - | - | . | - | - | . | .
O=P(CCCCCCCCCP(=O)(c1ccccc1)c1ccccc1)(c1ccccc1)c1ccccc1 | - | 21.7 | - | - | - | - | - | -
COc1cc2[nH]c(=O)n(C3CCCCC3)c(=O)c2cc1OC | - | - | - | - | - | - | . | .
O=C(c1ccccc1)c1sc(Nc2ccc3c(c2)OCO3)nc1-c1ccccc1 | . | 21.3 | . | . | . | . | - | 25.5
COC(=O)c1ccc2c(c1)C(C)(C)C(/C=C/c1ccc(OC)c(OC)c1OC)=[N+]2C | - | 26 | - | - | - | - | 88 | -
COc1ccc(-c2nn(-c3ccccc3)cc2/C=C/C(=O)OCC(=O)Nc2cccc(C#N)c2)cc1 | - | 36 | - | - | - | - | - | -
Cn1c(N)c(C(=O)CSc2nnc3n2CCCCC3)c(=O)n(C)c1=O | - | - | - | . | - | - | . | .
COc1ccc(N=C2S/C(=C\c3ccc(Cl)c([N+](=O)[O-])c3)C(=O)N2CCN(C)C)cc1 | - | 44 | - | . | - | - | 88 | -
CCOC(=O)Nc1ccc2c(c1)N(C(=O)CCN(CC)CC)c1ccccc1S2=O (stereo not drawn) | - | 31.4 | - | . | - | - | - | -
COc1cc(/C=C/c2ccc3cccc([N+](=O)[O-])c3n2)ccc1OCC(=O)O | - | - | - | - | - | - | . | .
O=C(Nc1nnc(SCC(=O)N2CCOCC2)s1)c1ccccc1 | - | - | - | - | - | - | . | .
CCCCc1nc2sc3c(SCCN(C)C)ncnc3c2c2c1CCC2 | - | - | - | . | - | - | . | .
Cc1cc(N/N=C/c2ccc(O)cc2O)nc(-c2ccccc2O)n1 | - | - | - | - | - | . | . | .
O=C(Nc1c(-c2ccccc2)nc2ccccn12)c1cccc(F)c1 | - | - | - | . | - | - | . | .
CCOC(=O)C1CCCN(S(=O)(=O)c2ccc3c4c(cccc24)C(=O)N3CC)C1 (stereo not drawn) | - | 27 | - | . | - | - | 25 | 25
Cc1cccc(NC(=O)CSCC(=O)Nc2cc(S(=O)(=O)N3CCOCC3)ccc2OC(C)C)c1 | - | 21 | - | . | - | - | - | -
Cc1ccccc1N1CCN(C(=S)c2ccccc2)CC1 | - | 24.1 | - | - | - | - | - | -
SMILES | MC4R barr agon | NOD2 RIPK2 PPI | MC4R antag cAMP | TLR4 MyD88 comp | TLR9-MyD88 block | NTR1 ag | NOD2-RIPK2 conf | BLA counter
O=C(Cc1cccs1)Nc1cccc(-c2nnc(-c3ccco3)o2)c1 | - | - | - | - | - | - | . | .
CCCNC(=O)c1ccc(COc2cccc3ccccc23)o1 | - | 26.0 | - | . | - | - | - | -
CC(=O)c1ccc(/C=C/c2nc3ccccc3n2C)o1 | - | 54.2 | - | . | . | - | 68.1 | 69.8
Cc1noc2ncnc(Sc3ccccc3Cl)c12 | - | 28 | - | - | - | - | 23 | -
O=C(NC1CCCCC1)C(c1ccc(F)cc1)N(C(=O)c1csnn1)C1CC1 (stereo not drawn) | - | - | - | . | - | - | . | .
COCCN(C(=O)c1ccccc1F)c1nnc(-c2ccc(OC)cc2)s1 | - | - | - | . | - | - | . | .
Cc1ccc(OCCNC(=O)CNC(=O)c2ccccc2Cl)cc1 | - | - | - | . | - | - | . | .
COc1ccccc1N1C(=O)CC(N2CCN(c3ccc([N+](=O)[O-])cc3)CC2)C1=O (stereo not drawn) | - | 22 | - | . | - | - | - | -
COc1cccc(CN2c3ccc(Br)cc3C(=O)CS2(=O)=O)c1 | - | - | - | . | - | - | . | .
COc1ncc(-c2ccc(N3C(c4ccc([N+](=O)[O-])cc4)=Cc4ccccc4C3CC(C)=O)cc2)cn1 (stereo not drawn) | . | 33.9 | . | . | . | . | - | 17.5
Cc1nn(-c2ccccc2)nc1C(=O)OCC(=O)N1CCC(C)CC1 | - | - | - | . | - | - | . | .
